Assay results from ChEMBL document CHEMBL5316310, “Discovery of MK-8189, a Highly Potent and Selective PDE10A Inhibitor for the Treatment of Schizophrenia” (J Med Chem, 2023).
Values after ≈ are worked out from the molar mass of the structure shown.

What was measured:
[1] = Selectivity ratio of Ki for N-terminal GST-tagged full length human recombinant PDE9A2 expressed in baculovirus-infected Sf9 cells to Ki for human PDE10A2 transfected in human AD293 cells cytosolic fraction
[2] = molecular target: T1, cAMP and cAMP-inhibited cGMP 3',5'-cyclic phosphodiesterase 10A (Homo sapiens, UniProt Q9Y233); assay: Inhibition of human recombinant full length PDE10A
T1 sequence (Q9Y233 whole entry): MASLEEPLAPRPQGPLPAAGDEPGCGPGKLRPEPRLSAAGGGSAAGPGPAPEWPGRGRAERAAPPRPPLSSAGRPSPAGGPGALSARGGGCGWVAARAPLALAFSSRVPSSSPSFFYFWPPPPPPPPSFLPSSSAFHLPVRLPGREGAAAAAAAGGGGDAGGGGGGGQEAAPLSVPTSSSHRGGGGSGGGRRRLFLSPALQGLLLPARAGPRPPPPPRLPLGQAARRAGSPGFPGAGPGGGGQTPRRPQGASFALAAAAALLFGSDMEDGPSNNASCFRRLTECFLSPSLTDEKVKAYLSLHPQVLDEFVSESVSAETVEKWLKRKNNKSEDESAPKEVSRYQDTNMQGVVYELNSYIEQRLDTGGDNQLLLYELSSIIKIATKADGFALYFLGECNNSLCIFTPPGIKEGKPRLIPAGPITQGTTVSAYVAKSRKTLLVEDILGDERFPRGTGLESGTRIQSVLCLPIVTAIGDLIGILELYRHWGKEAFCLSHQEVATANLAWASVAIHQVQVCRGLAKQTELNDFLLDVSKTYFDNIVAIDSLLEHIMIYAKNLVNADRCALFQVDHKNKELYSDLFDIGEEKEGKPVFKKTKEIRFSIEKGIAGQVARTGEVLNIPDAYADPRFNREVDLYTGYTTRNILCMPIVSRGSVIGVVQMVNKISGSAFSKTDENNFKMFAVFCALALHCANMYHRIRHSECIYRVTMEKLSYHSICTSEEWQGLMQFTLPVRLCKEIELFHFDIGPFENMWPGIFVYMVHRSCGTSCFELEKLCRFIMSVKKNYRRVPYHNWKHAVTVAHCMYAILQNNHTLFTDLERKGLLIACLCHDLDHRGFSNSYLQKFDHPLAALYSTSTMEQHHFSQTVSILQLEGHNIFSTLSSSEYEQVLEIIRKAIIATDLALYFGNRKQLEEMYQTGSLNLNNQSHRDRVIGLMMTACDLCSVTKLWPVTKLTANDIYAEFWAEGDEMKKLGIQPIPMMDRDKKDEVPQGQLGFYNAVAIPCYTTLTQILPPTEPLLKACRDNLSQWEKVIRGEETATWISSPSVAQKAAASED

Rattus norvegicus = assay: Anti-psychotic activity in rat assessed as inhibition of MK-801-induced hyperlocomotion administered orally 1 hr prior to MK-801 administration and measured for 90 mins; assay type: functional, organism-based; settings: dose 0.25-0.75 mg/kg, route po, time 150.0 min
Summary of the method: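 Rats given compound orally at 0.25–0.75 mg/kg 1 h before the NMDA antagonist MK-801. Total distance travelled was recorded over 90 min and compared with vehicle + MK-801 groups (p < 0.05). n = 8/group; mean ± SEM.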

[3] = molecular target: T1, cAMP and cAMP-inhibited cGMP 3',5'-cyclic phosphodiesterase 10A; assay: Reversible binding affinity to human full length His-tagged PDE10A2 assessed as half-life on the enzyme measured at 25 degC by surface plasmon resonance analysis
[4] = Inhibition of IKS channel (unknown origin); design: species or system Homo sapiens
[5] = Selectivity ratio of Ki for Rhesus monkey PDE2A3 transfected in AD293 cells cytosolic fraction to Ki for human PDE10A2 transfected in human AD293 cells cytosolic fraction; assay type: cell-based
[6] = molecular target: Voltage-dependent L-type calcium channel subunit alpha-1C (Homo sapiens, UniProt Q13936); assay: Inhibition of Cav1.2 (unknown origin)
Voltage-dependent L-type calcium channel subunit alpha-1C, sequence (Q13936 whole entry): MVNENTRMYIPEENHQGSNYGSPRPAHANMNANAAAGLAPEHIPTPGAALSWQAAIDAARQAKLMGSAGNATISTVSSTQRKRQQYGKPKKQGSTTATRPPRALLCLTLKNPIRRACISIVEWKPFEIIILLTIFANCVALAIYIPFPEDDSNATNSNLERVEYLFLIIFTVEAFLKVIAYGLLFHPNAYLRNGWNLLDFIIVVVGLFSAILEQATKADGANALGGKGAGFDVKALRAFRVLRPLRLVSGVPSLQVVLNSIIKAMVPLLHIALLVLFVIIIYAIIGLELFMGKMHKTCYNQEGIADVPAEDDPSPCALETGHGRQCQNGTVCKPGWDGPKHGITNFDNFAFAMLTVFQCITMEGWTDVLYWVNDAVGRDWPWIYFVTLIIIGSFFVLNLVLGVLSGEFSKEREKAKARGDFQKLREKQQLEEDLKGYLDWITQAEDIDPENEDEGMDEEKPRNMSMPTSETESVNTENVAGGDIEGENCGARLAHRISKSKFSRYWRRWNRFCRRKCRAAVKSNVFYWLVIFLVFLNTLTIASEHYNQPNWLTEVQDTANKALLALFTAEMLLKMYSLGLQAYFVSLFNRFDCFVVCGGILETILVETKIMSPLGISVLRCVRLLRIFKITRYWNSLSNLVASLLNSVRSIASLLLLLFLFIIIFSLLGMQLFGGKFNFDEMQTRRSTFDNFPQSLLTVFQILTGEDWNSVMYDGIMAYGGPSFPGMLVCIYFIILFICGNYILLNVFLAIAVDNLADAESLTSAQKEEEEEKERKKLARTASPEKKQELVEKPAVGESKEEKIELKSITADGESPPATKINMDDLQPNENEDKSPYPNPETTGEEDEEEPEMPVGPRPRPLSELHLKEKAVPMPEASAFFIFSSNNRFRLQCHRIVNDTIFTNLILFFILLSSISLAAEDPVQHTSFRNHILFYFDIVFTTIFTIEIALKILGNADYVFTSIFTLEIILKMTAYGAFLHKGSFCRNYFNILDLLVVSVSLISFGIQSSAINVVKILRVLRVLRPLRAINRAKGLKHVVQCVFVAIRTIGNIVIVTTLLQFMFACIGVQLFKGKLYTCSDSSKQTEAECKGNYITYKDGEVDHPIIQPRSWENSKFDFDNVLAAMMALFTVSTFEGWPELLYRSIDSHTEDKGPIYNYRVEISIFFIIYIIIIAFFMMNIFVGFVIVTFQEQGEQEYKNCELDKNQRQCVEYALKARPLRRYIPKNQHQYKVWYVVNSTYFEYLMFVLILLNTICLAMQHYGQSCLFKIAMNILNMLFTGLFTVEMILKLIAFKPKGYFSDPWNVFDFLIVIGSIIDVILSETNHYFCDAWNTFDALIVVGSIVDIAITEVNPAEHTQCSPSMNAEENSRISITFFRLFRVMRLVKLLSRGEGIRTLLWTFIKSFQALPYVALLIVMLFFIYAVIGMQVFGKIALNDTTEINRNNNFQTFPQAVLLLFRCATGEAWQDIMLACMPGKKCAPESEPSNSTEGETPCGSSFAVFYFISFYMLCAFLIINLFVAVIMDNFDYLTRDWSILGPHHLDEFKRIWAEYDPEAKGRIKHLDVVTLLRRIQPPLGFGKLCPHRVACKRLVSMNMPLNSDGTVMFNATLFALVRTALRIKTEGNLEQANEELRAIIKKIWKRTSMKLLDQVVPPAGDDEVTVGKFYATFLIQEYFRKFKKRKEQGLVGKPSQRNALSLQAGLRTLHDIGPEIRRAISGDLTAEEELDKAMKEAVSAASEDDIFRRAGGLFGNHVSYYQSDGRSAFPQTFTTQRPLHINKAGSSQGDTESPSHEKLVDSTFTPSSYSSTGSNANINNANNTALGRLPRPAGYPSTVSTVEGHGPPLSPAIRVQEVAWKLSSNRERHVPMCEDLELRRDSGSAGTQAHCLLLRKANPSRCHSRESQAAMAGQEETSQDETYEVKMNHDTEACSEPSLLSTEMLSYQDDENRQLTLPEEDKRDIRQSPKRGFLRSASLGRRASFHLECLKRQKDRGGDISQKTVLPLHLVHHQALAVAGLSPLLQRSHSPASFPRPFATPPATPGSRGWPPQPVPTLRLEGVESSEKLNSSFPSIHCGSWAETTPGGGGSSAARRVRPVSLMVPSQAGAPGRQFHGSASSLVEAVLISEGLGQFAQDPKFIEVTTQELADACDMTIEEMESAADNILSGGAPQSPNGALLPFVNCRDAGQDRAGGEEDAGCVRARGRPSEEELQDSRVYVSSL

[7] = Volume of distribution at steady state in Rhesus monkey at 0.5 mg/kg, iv by LC-MS/MS analysis; assay type: ADME, organism-based, Macaca mulatta; settings: in vivo, read-out: Vdss
Summary of the method: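 Three male rhesus monkeys received a 0.5 mg/kg IV bolus into the saphenous or cephalic vein, dosed from a 5 mg/mL solution in DMSO:PEG400 (1:1). EDTA plasma was collected from pre-dose to 24 h. Samples were protein-precipitated with acetonitrile and quantified by positive-ion APCI LC-MS/MS. Vdss was obtained by non-compartmental analysis as clearance × mean residence time, and values are means (n = 3).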

[8] = In vivo receptor occupancy at PDE10A receptor in rat striatum at 0.16 mg/kg, po measured after 1 hr; assay type: functional
Summary of the method: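 Striatal PDE10A occupancy in rats given the compound orally during the novel object recognition test. Occupancy was not measured directly but derived from plasma concentration taken 1 h post dose. n = 4/group, reported as mean (SEM).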

[9] = Selectivity ratio of Ki for N-terminal GST-tagged human recombinant PDE4A1A (1 to 647 residues) expressed in baculovirus-infected Sf9 cells to Ki for human PDE10A2 transfected in human AD293 cells cytosolic fraction
[10] = Selectivity ratio of Ki for N-terminal His-GST-tagged human recombinant PDE3A(669 to 1141 residues) expressed in baculovirus-infected Sf9 cells to Ki for human PDE10A2 transfected in human AD293 cells cytosolic fraction
[11] = Plasma concentration in MK-801-induced psychosis rat model at 0.5 mg/kg, po administered 1 hr prior to MK-801 administration and measured after 90 mins; assay type: ADME, organism-based; settings: time 150 min
Summary of the method: (§1)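 Rats dosed orally, then MK-801 1 h later; locomotor activity recorded over 90 min. Plasma drawn 2.5 h post dose at end of the study and assayed for compound. n = 8/group, reported as mean (SEM).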

[12] = In vivo receptor occupancy at PDE10A receptor in MK-801-induced psychosis rat model striatum at 0.25 mg/kg, po administered 1 hr prior to MK-801 administration and measured after 90 mins; assay type: functional; settings: time 2.5 hrs
Summary of the method: (§2)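 Rats in the MK-801 locomotor study were dosed orally at 0.25, 0.50 or 0.75 mg/kg. Plasma was taken 2.5 h post dose and drug levels measured. Striatal PDE10A occupancy was derived from plasma concentration using the [3H]MK-8193 ex vivo occupancy relation. n = 8/group; mean (SEM).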

[13] = Volume of distribution at steady state in Wistar-Hannover rat at 2 mg/kg, iv by LC-MS/MS analysis; assay type: ADME, organism-based; settings: in vivo, read-out: Vdss
Summary of the method: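 Male Wistar–Hannover rats (~300 g, n = 3) received a 2 mg/kg IV bolus through a jugular vein cannula, dosed from a 5 mg/mL solution in DMSO/PEG400 (1:1). EDTA blood was sampled from pre-dose to 24 h. Plasma was protein-precipitated with acetonitrile and analysed by positive-ion APCI LC-MS/MS. Vdss was calculated non-compartmentally as plasma clearance × mean residence time and reported as the mean.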

[14] = Aqueous solubility of the compound at pH 7; assay type: physicochemical; settings: buffer
[15] = Protein binding in rat plasma; assay type: ADME, cell-free
[16] = Protein binding in human plasma assessed as unbound fraction; assay type: ADME, cell-free
[17] = In vivo receptor occupancy at PDE10A receptor in MK-801-induced psychosis rat model striatum at 0.75 mg/kg, po administered 1 hr prior to MK-801 administration and measured after 90 mins; assay type: functional; settings: time 2.5 hrs; summary of the method: as §2
[18] = Unbound plasma clearance in rat; assay type: ADME; settings: in vivo
Summary of the method: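 Rat unbound clearance (CLu) was calculated by dividing the measured rat plasma clearance by the rat plasma free fraction.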

[19] = Toxicity in rat assessed as prolactin release; settings: in vivo
[20] = Toxicity in CHO cells assessed as chromosomal aberration; assay type: cell-based, Cricetulus griseus; settings: chinese hamster
[21] = Oral bioavailability in Wistar-Hannover rat at 10 mg/kg; assay type: ADME, organism-based; settings: in vivo
Summary of the method: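 Oral gavage, 5 mL/kg. Rats (n = 3 male Wistar–Hannover) received 10 mg/kg in acidified 10% Tween 80, pH 2, sampled 0.25–24 h. Rhesus (2 female, 1 male) received 5 mg/kg in 0.5% methylcellulose with 1 mol equiv HCl. Plasma quantified by LC-MS/MS. F was taken from dose-adjusted PO/IV AUC0-inf ratios versus the 2 mg/kg (rat) or 0.5 mg/kg (rhesus) IV legs; values are means of n = 3.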

[22] = Mutagenicity in Salmonella typhimurium by Ames test; assay type: toxicity; settings: salmonella enterica subsp. enterica serovar typhimurium
P-gp (ABCB1) = P-gp (ABCB1) (Homo sapiens, UniProt P08183); assay: Substrate activity at human P-gp assessed as efflux ratio; assay type: ADME; settings: not told
P-gp (ABCB1), sequence (P08183 whole entry): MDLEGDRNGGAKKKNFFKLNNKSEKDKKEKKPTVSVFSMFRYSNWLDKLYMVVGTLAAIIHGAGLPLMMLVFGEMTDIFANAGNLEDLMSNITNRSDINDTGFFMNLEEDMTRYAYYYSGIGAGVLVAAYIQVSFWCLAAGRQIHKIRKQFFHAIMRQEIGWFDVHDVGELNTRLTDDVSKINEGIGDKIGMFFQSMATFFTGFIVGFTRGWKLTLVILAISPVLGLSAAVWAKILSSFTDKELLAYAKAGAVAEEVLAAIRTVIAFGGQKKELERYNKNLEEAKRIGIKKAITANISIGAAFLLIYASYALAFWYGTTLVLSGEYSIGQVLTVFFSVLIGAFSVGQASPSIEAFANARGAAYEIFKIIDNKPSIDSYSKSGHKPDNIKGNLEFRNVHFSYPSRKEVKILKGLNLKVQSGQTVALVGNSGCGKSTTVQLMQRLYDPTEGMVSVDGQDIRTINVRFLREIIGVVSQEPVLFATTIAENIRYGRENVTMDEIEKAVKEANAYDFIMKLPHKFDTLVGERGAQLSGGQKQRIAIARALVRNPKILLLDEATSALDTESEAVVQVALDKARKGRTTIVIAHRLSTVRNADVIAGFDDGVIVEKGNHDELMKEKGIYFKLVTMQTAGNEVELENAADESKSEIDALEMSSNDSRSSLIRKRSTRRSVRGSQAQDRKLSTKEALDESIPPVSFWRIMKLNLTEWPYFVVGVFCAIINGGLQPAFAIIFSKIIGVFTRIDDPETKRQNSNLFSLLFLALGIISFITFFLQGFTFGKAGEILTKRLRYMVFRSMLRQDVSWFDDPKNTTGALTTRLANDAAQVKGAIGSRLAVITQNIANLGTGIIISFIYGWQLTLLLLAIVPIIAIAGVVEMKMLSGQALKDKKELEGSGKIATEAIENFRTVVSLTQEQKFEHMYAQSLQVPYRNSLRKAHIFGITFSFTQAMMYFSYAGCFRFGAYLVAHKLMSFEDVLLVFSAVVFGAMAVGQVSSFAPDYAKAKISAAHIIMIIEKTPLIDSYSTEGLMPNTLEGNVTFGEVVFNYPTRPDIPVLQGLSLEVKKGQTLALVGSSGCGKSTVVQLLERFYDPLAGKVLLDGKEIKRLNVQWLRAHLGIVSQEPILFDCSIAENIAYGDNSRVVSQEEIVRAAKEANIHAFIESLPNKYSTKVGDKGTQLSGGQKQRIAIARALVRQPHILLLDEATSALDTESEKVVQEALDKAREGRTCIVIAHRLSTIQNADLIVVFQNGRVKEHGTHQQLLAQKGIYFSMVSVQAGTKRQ

[23] = Plasma concentration in MK-801-induced psychosis rat model at 0.75 mg/kg, po administered 1 hr prior to MK-801 administration and measured after 90 mins; assay type: ADME, organism-based; settings: time 150 min; summary of the method: as §1
[24] = In vivo receptor occupancy at PDE10A receptor in MK-801-induced psychosis rat model striatum at 0.5 mg/kg, po administered 1 hr prior to MK-801 administration and measured after 90 mins; assay type: functional; settings: time 2.5 hrs; summary of the method: as §2
[25] = Half life in Rhesus monkey at 0.5 mg/kg, iv by LC-MS/MS analysis; assay type: ADME, organism-based, Macaca mulatta; settings: in vivo
Summary of the method: (§3)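 IV bolus in DMSO/PEG400 (1:1). Male Wistar–Hannover rats (n = 3, ~300 g): 2 mg/kg via jugular cannula, sampled 0.03–24 h. Male rhesus (n = 3): 0.5 mg/kg into saphenous or cephalic vein, sampled to 24 h. Plasma (EDTA) analysed by LC-MS/MS after acetonitrile precipitation. Non-compartmental analysis; CL = dose/AUC0-inf; t1/2 from log-linear regression of the terminal phase. Values are means.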

[26] = Toxicity in rat assessed as weight gain; settings: in vivo
[27] = Plasma clearance in Wistar-Hannover rat at 2 mg/kg, iv by LC-MS/MS analysis; assay type: ADME, organism-based; summary of the method: as §3

For `Cc1ccc([C@H]2C[C@@H]2COc2cc(NCc3nnc(C)s3)nc(C)n2)nc1` [MK-8189], the Ratio Ki [1] was greater than 500000, the IC50 [2] was 0.0016 µM and the Activity (Rattus norvegicus) was “Dose-Dependent Effect”. It also gave a T1/2 [3] of 6.7 min, an IC50 [4] greater than 30 µM and a Ratio Ki [5] greater than 500000. The IC50 [6] was greater than 30 µM, the Vd [7] was 1.4 L/kg and the Occ [8] was 29%. The Ratio Ki [9] was greater than 500000, the Ratio Ki [10] was greater than 500000 and the concentration at 2.5 h [11] was 36 nM. For the same molecule, the Occ [12] was 25%, the Vd [13] was 0.93 L/kg and the solubility [14] was 167 µM (≈ 63.9 µg/mL). It also gave a PPB [15] of 91.8%, a Fu [16] of 4% and an Occ [17] of 50%. For the same molecule, the CL free [18] was 260 mL/min/kg, the Activity [19] was “Non-Toxic” and the Activity [20] was “Non-Toxic”. For the same molecule, the F [21] was 46%, the Activity [22] was “Non-Toxic” and the efflux ratio (P-gp (ABCB1)) was less than 2. The concentration at 2.5 h [23] was 50 nM, the Occ [24] was 41% and the t1/2 [25] was 252 min. The Activity [26] was “Non-Toxic” and the clearance [27] was 21.3 mL/min/kg.
